Laboratory results published in PubChem BioAssay AID504511 (The Scripps Research Institute Molecular Screening Center, 2011).
Active and inactive are the calls of the source.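 How the source made its calls: active means cytotoxic compound whose concentration leaving half the cells alive is below 5 µM in either medium; inactive means the rest.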

Test: cytotoxicity in BW5147 murine T cells, late-stage follow-up, cytotoxicity control for PAFAH2 inhibitor project, cell-based, absorbance, serum-free and serum media (AID 504511)
Conditions: BW5147 murine T cells viability, WST-1 absorbance
Summary of the method: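 Detection: WST-1 absorbance. Material: murine BW5147-derived T cells. Compound: Seven-point fivefold dilution series, top final dose 50 µM. Times: 48 h compound exposure of cells at 37 °C.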

SMILES	CC50 (serum-free media)	CC50 (with FCS)
O=C(N1CCCC1)n1ncc(-c2ccc(-c3ccccc3)cc2)n1	35 µM (inactive)	> 50 µM (inactive)
O=C(N1CCCC1)n1ncc(-c2ccc(Oc3ccccc3)cc2)n1	48 µM (inactive)	> 50 µM (inactive)
